Bioassay records as filed in PubChem BioAssay.
TRPC4 inh: blocks the mouse TRPC4 cation channel; Q9QUQ5; HEK293 TRPC4beta/mu-opioid, DAMGO-evoked Fluo4 calcium flux; stronger effect = lower value; B-score at 10 µM; actives 0.39% (n = 300,000);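 active means B-score over 3 SD under the library average, no early fluorescence shift, positive overall ratio signal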
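Signal: kinetic Fluo4 fluorescence imaging of calcium influx. Material: stable TRPC4beta/mu-opioid receptor HEK293 cells. Probe or stimulus: DAMGO in two steps, submaximal then maximal.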
TRPC6 act: activators of mouse TRPC6 channel | Q61143 | HEK293-TRPC6 membrane potential dye fluorescence; stronger effect = higher value | B-score at 10 µM | actives 0.13% (n = 310,000);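 active means B-score of the integrated fluorescence ratio above library mean plus 3 SD, and starting fluorescence ratio within library mean plus 5 SD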;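 further: higher score means more depolarization so channel activation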
TRPC4 PAM: allosteric potentiators of mouse TRPC4 channel. Q9QUQ5. HEK293 TRPC4beta/mu-opioid, DAMGO EC20, Fluo-4 Ca2+ flux; stronger effect = higher value. B-score at 10 µM. actives 0.42% (n = 310,000). AID 2227;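 active means B-score of calcium response area above 5 SD of library B-scores, with initial fluorescence ratio within 5 SD of library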;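 further: B-score of integrated fluorescence ratio over time as area under calcium response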
TRPC4 agonist: TRPC4 (mouse) channel activation; actives 0.49% (n = 310,000); B-score at 10 µM; AID 2237; HEK293 TRPC4beta/mu-opioid, Fluo4 calcium fluorescence; stronger effect = higher value; Q9QUQ5;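 active means B-score above 5 SD of library B-scores, and initial fluorescence ratio not above library mean plus 5 SD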;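 further: positive B-score marks a calcium rise read as TRPC4 activation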
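system = HEK293 cells stably co-expressing mouse TRPC4beta and mu-opioid receptor | schedule = Fluo4 dye loading 45 min at room temperature, 110 s recording | measure = B-scored integrated calcium fluorescence ratio | signal = Fluo4 calcium-sensitive dye fluorescence, kinetic, 1 Hz baseline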
TRPC6 inhibitor: mouse TRPC6 channel inhibition | HEK293-TRPC6, membrane potential dye, ACh-evoked depolarization; stronger effect = lower value | B-score at 10 µM | actives 1.1% (n = 310,000);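 active means B-score under library mean minus 3 SD, initial fluorescence not abnormally high, positive integrated signal ratio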;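 further: B-score derived from integrated fluorescence ratio over the kinetic read; more negative B-score means stronger inhibition of depolarization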
* hit, by the source's call; i = inactive. Rows were chosen to be rich in hits. Some 2.3% of all compounds tested hit in one or more screens of this group.

SMILES	TRPC4 inh	TRPC6 act	TRPC4 PAM	TRPC4 agonist	TRPC6 inhibitor
CN(C)C(CNC(=O)c1cccc(S(=O)(=O)N(C)C)c1)c1ccccc1 (stereo not drawn)	i	i	i	109*	i
Cc1oc(C(C)(C)C)cc1C(=O)N1CCN(c2ncccc2C(F)(F)F)CC1	i	i	11*	i	i
CCOc1ccccc1CN1CCNC(=O)C1CC(=O)N(C)CCC1CCOCC1 (stereo not drawn)	i	i	i	i	i
O=Cc1sc([O-])nc1-[n+]1ccc2ccccc2c1	i	i	i	i	i
CCc1cc(C(c2ccc(OC)c(OC)c2)N2CCOCC2)c(NC(=O)c2ccccc2)s1 (stereo not drawn)	i	i	i	i	i
C=CCN1C(=O)/C(=C/C=C2/N(CC)c3ccc(S(=O)(=O)N(C)C)cc3N2CC)SC1=S	i	i	10*	64*	i
Clc1ccc(CN2C3=NCCN3c3ccccc32)cc1Cl	-6*	i	i	i	i
COc1cccc(-c2c(C#N)c(N)nc3c2c(C)nn3-c2ccccc2)c1O	i	i	15*	i	i
Cn1c(=O)c2c(nc(N3CCOCC3)n2CC(=O)C23CC4CC(CC(C4)C2)C3)n(C)c1=O	i	i	i	i	i
CCOC(=O)C1(CC2CCCCO2)CCN(Cc2cn[nH]c2-c2cccc(F)c2)CC1 (stereo not drawn)	i	i	i	76*	i
CNC(=S)N/N=C(\C)c1ccccc1	i	i	i	i	i
CCCc1c(-c2ccc(O)cc2)nn(-c2ccc(O)cc2)c1-c1ccc(O)cc1	i	i	27*	i	i
CCOC(=O)c1sc(N)c(C(=O)Nc2ccccc2)c1C	i	i	i	i	i
COc1ccc(CN2CCCC2C(=O)Nc2ccc(OC)c(OC)c2)cc1OC (stereo not drawn)	i	i	i	i	-5.7*
CCOc1ccc(CN2CCN(Cc3nc(C(C)C)cs3)CC2CCO)cc1 (stereo not drawn)	i	i	i	i	i
COc1cccc(-c2nc(CS(=O)(=O)CC(=O)NCCCN3CC(C)CC(C)C3)c(C)o2)c1 (stereo not drawn)	i	i	i	65*	i
C/C(=N\NC(=O)c1cccc(S(=O)(=O)N2CCCC2)c1)c1cccs1	i	i	i	i	i
CC(C)C1=CC2=CCC3C(C)(C(=O)O)CCCC3(C)C2CC1 (stereo not drawn) (tested in a mixture with another compound)	i	i	i	i	i
Cn1c(COc2ccccc2)nnc1SCC(=O)NC1CCCC1	i	i	i	i	i
CCOc1ccccc1NC(=S)NCC1CCCO1 (stereo not drawn)	i	i	i	i	i
CN1CCN(c2ccc(CNS(=O)(=O)c3ccsc3)cc2)CC1	i	i	22*	i	i
COc1ccc(-c2cc(C(F)(F)F)c3c(N)c(C(=O)NCCSC)sc3n2)cc1	i	i	i	i	i
COc1ccccc1-c1cc(-c2ccccc2)nc(=O)[nH]1	i	i	21*	i	i
CCN1CCN(c2ccc(S(=O)(=O)N3CCCCC3)cc2NC(=O)c2cccc(C)c2[N+](=O)[O-])CC1	i	i	i	132*	i
COc1ccc2nc(Nc3nc(CSc4nc5ccccc5s4)cc(=O)[nH]3)nc(C)c2c1	i	i	i	i	i
SMILES	TRPC4 inh	TRPC6 act	TRPC4 PAM	TRPC4 agonist	TRPC6 inhibitor
CC1(C)Cc2cccc(OCC(=O)Nc3ccc(S(N)(=O)=O)cc3)c2O1	i	i	i	i	i
COc1cc(CN2CCCC(CO)(Cc3ccccc3C)C2)cc2c1OCO2 (stereo not drawn)	-6*	i	i	i	i
Cc1cc(N2CCN(c3nc(-c4ccccc4)cs3)CC2)c2ccccc2n1	i	i	i	i	i
O=C(c1ccccc1)N1CCN(Cc2cccc(Oc3ccccc3)c2)CC1	i	17*	i	i	-11*
CC(C)Oc1ccccc1/C=N/NC(=O)C1CC1	i	i	i	i	i
COc1ccc(-c2cc(C(=O)O)c3c(C)nn(-c4ccccn4)c3n2)cc1	i	i	i	i	i
CC(C)C[C@@H](COc1ccccc1)N1CCN(Cc2ccccc2)CCC1=O	i	i	i	52*	i
O=C(NCc1ccccc1)C1=C[C@H](c2ccc(Br)cc2)C[C@H](OCc2ccc(CO)cc2)O1	i	i	15*	i	i
COc1ccc(CNCCC(c2ccccc2)c2ccc3c(c2)OCO3)cc1 (stereo not drawn)	i	i	i	125*	i
O=C(Nc1cccc2ncccc12)c1cccc(Br)c1	i	i	14*	i	i
CCOC(=O)c1cn(Cc2ccccc2)c(C(=O)OC(C)(C)C)c1O	i	i	i	107*	i
Cc1nn(CC(=O)N2CCC(C)CC2)c(=O)c2nn(-c3ccccc3)c(C)c12	i	i	i	i	i
COc1c(C)cc(C(=O)C2CCCN(C(=O)c3snnc3C)C2)cc1C (stereo not drawn)	i	i	i	i	i
CCCCN(CC)S(=O)(=O)c1ccc(C(=O)Nc2nnc(-c3cccs3)o2)cc1	i	i	i	67*	i
CNS(=O)(=O)c1ccc(NC(=O)Nc2cccc(F)c2)cc1	i	i	i	44*	i
CCOc1ccc(/C=C2\SC(=S)N(CCC(=O)N(CCO)c3ccccc3)C2=O)cc1	i	i	12*	i	i
CC(=O)N1c2ccccc2C(C)(c2ccccc2)CC1(C)C (stereo not drawn)	-6*	i	i	i	i
Cc1ccc(C)c2[nH]c(=O)c(CN(Cc3nnnn3C3CCCCC3)CC3CCCO3)cc12 (stereo not drawn)	-6*	i	i	i	i
COc1cc(OC)cc(C(=O)Nc2ccc3c(c2)CCCN3C(=O)c2cccs2)c1	i	i	i	i	i
O=C(O)c1ccc(NC2=Nc3cccc4cccc2c34)cc1	i	i	i	i	i
NN(CCO)C(=S)Nc1ccc(Cl)cc1	i	i	i	i	i
